# Results published in ChEMBL document CHEMBL4312029, “Structure-activity relationship studies and in vitro and in vivo anticancer activity of novel 3-aroyl-1,4-diarylpyrroles against solid tumors and hematological malignancies” (Eur J Med Chem, 2020).
# Calls of active or inactive are those of the source. No cut-off for these calls is given here.
# Columns and labels:
# Tubulin = assay: Inhibition of tubulin polymerization (unknown origin) incubated for 15 mins followed by GTP addition and measured for 20 mins by spectrophotometry; format: protein-complex assay, Homo sapiens
# Outline: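 Tubulin assembly assay with tubulin at 10 µM. IC50 for inhibition of polymerization; run in duplicate or triplicate.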
# MCF7 = assay: Cytotoxicity against human MCF7 cells assessed as reduction in cell growth incubated for 96 hrs by MTT assay; format: functional, cell-based; settings: MCF7, 96 h
# Outline: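 Growth inhibition of human breast carcinoma cells, reported as IC50; run in duplicate or triplicate.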
# Tubulin (Homo sapiens) = Tubulin (Homo sapiens) (UniProt P68371+Q9H4B7+P0DPH7+P68366+Q13509+Q71U36+P04350+Q3ZCM7+P07437+P68363+Q9BQE3+Q6PEY2+Q13885+Q9BVA1+Q9BUF5); assay: Inhibition of [3H]colchicine binding to tubulin (unknown origin) at 5 uM incubated for 10 mins by DEAE-cellulose filter method relative to control; format: protein-complex assay
# KU812 cell line = assay: Cytotoxicity against human KU812 cells expressing IM- sensitive wild type Bcr/Abl assessed as reduction in cell viability incubated for 48 hrs by MTT assay; format: functional, cell-based; settings: KU812, 48 h
# [1] = Cytotoxicity against human LAMA84-s cells expressing IM-sensitive wild type Bcr/Abl assessed as reduction in cell viability incubated for 48 hrs by MTT assay; format: functional, cell-based
# [2] = Cytotoxicity against IM resistant human LAMA84-r cells assessed as reduction in cell viability incubated for 48 hrs by MTT assay; format: functional, cell-based
# KBM5 [3] = assay: Cytotoxicity against human KBM5 cells expressing IM- sensitive wild type Bcr/Abl assessed as reduction in cell viability incubated for 48 hrs by MTT assay; format: functional, cell-based; settings: KBM5, 48 h
# KBM5 [4] = assay: Cytotoxicity against human KBM5 cells expressing IM-resistant Bcr/Abl T315I mutant assessed as reduction in cell viability incubated for 48 hrs by MTT assay; format: functional, cell-based; settings: KBM5, 48 h
# [5] = (§1) Cytotoxicity against human U343MG cells assessed as reduction in cell viability incubated for 72 hrs by MTS assay; format: functional, cell-based; settings: U-343MG
# Outline: (§2)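 Increasing concentrations applied to glioblastoma and neuroblastoma lines to give dose-response viability curves; cytotoxic IC50 from triplicate experiments. Incubation 48 h, except U343MG at 72 h.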
# Homo sapiens = species: Homo sapiens; assay: as §1; format: functional, cell-based; outline: as §2
# U-87 MG = assay: Cytotoxicity against human U87MG cells assessed as reduction in cell viability incubated for 48 hrs by MTS assay; format: functional, cell-based, U-87MG ATCC; outline: as §2
# T98G = assay: Cytotoxicity against human T98G cells assessed as reduction in cell viability incubated for 48 hrs by MTS assay; format: functional, cell-based; outline: as §2
# [6] = Cytotoxicity against human SK-N-BE cells assessed as reduction in cell viability incubated for 48 hrs by MTT assay; format: functional, cell-based; outline: as §2
# [7] = Cytotoxicity against human SK-N-BE(2)C cells assessed as reduction in cell viability incubated for 48 hrs by MTT assay; format: functional, cell-based; outline: as §2
# HCT-116 = assay: Cytotoxicity against human HCT116 cells assessed as reduction in cell viability incubated for 48 hrs by MTT assay; format: functional, cell-based
# HT-29 = assay: Cytotoxicity against human HT-29 cells assessed as reduction in cell viability incubated for 48 hrs by MTT assay; format: functional, cell-based
# SW480 = assay: Cytotoxicity against human SW480 cells assessed as reduction in cell viability incubated for 48 hrs by MTT assay; format: functional, cell-based
# SW-620 = assay: Cytotoxicity against human SW620 cells assessed as reduction in cell viability incubated for 48 hrs by MTT assay; format: functional, cell-based
# T-24 = assay: Cytotoxicity against human T24 cells assessed as reduction in cell viability incubated for 48 hrs by MTT assay; format: functional, cell-based; settings: T-24, 48 h
# PBMC = assay: Cytotoxicity against human PBMC assessed as cell viability by MTT assay; format: cell-based
# KBM5 [8] = assay: Induction of apoptotic cell death in human KBM5 cells expressing IM-sensitive wild type Bcr/Abl at 10 nM incubated for 48 hrs by Annexin V-staining based flow cytometry; format: functional
# Outline: (§3)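 KBM5-WT and KBM5-T315I cells exposed 48 h to 10 nM test compound alone or combined with 10 nM nilotinib (nilotinib alone as comparator). Apoptotic cells quantified by annexin V staining and flow cytometry; triplicate.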
# KBM5 [9] = assay: Induction of apoptotic cell death in human KBM5 cells expressing IM-resistant Bcr/Abl T315I mutant at 10 nM incubated for 48 hrs by Annexin V-staining based flow cytometry; format: functional; outline: as §3
compound,measurement,setting,value
COc1cc(C(=O)c2cn(-c3cccc(N)c3)cc2-c2ccccc2[N+](=O)[O-])cc(OC)c1OC,IC50,Tubulin,710 nM
same,IC50,MCF7,14 nM
same,inhibition,Tubulin (Homo sapiens),82%
same,IC50,KU812 cell line,16 nM
same,IC50,[1],18 nM
same,IC50,[2],20 nM
same,IC50,KBM5 [3],15 nM
same,IC50,KBM5 [4],21 nM
same,Emax,[5],35.3%
same,IC50,[5],30 to 30.2 nM
same,inhibition,Homo sapiens,Dose-dependent effect
same,Emax,U-87 MG,32.4%
same,IC50,U-87 MG,29.9 to 30 nM
same,inhibition,U-87 MG; U-87MG ATCC,Dose-dependent effect
same,Emax,T98G,26.7%
same,IC50,T98G,34.6 to 35 nM
same,inhibition,T98G,Dose-dependent effect
same,IC50,[6],311 nM
same,IC50,[7],132 nM
same,inhibition,HCT-116,Dose-dependent effect
same,IC50,"HCT-116; HCT-116, 48 h",44 nM
same,inhibition,HT-29,Dose-dependent effect
same,IC50,"HT-29; HT-29, 48 h",51 nM
same,inhibition,SW480,Dose-dependent effect
same,IC50,"SW480; SW480, 48 h",164 nM
same,inhibition,SW-620,Dose-dependent effect
same,IC50,"SW-620; SW-620, 48 h",38 nM
same,IC50,T-24,12 nM
same,Activity,PBMC,Non-Toxic
Cc1cn(-c2cc(NC(=O)c3ccc(C)c(Nc4nccc(-c5cccnc5)n4)c3)cc(C(F)(F)F)c2)cn1 [NILOTINIB],IC50,KU812 cell line,10 nM
same,IC50,[1],11 nM
same,IC50,[2],126 nM
same,IC50,KBM5 [3],12 nM
same,IC50,KBM5 [4],2420 nM
same,Activity,KBM5 [8],Active
same,Activity,KBM5 [9],Active
